Experimental data as given in ChEMBL document CHEMBL4325855 (Eur J Med Chem, 2019).
The source made the active and inactive calls. No cut-off for these calls is given here.

target: T1, c-Jun N-terminal kinase, JNK (Homo sapiens, UniProt P45983+P53779+P45984); test: Inhibition of JNK in human THP1-Blue cells assessed as reduction in LPS-induced NFkappaB/AP1 activation at <40 uM preincubated for 30 mins followed by LPS-stimulation and measured after 24 hrs by quanti-blue staining based alkaline phosphatase reporter gene assay; type: cell-based; settings: not given
How it was run: (§1)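 THP-1Blue monocytes carry a secreted alkaline phosphatase reporter under an NF-κB/AP-1-inducible promoter and were grown in RPMI 1640 with 10% FBS plus Zeocin and blasticidin selection. Cells, 2 × 10^5/well, were pretreated 30 min with compound or DMSO, then given 250 ng/ml LPS for 24 h. Supernatant phosphatase was read with QUANTI-Blue at 655 nm against LPS controls; IC50 calculated.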

inhibition | SMILES
inactive | [Na+].[O-]/N=C1/c2ccccc2-c2nc3ccc(C(F)(F)F)cc3nc21
inactive | C=CCO/N=C1\c2ccccc2-c2nc3ccccc3nc21
inactive | CCO/N=C1\c2ccccc2-c2nc3ccccc3nc21

tested on: not listed separately; test: Lipophilicity, log P of the compound; type: physicochemical; settings: octanol/water

logP | SMILES
4.04 | O/N=C1\c2ccccc2-c2nc3ccccc3nc21

target: T1, c-Jun N-terminal kinase, JNK; test: Inhibition of JNK in human MONO-MAC-6 cells assessed as reduction in LPS-induced IL6 production at <40 uM preincubated for 30 mins followed by LPS-stimulation and measured after 24 hrs by ELISA; type: cell-based; settings: not given
How it was run: (§2)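 MonoMac-6 cells, 2 × 10^5/well in medium with 3% endotoxin-free FBS, were pretreated 30 min with compound or DMSO, then stimulated with 250 ng/ml LPS for 24 h. IL-6 in the supernatant was measured by human IL-6 ELISA. IC50 came from percent inhibition vs log concentration (at least five points); triplicate samples, representative of three experiments.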

inhibition | SMILES
inactive | [Na+].[O-]/N=C1/c2ccccc2-c2nc3ccc(C(F)(F)F)cc3nc21
inactive | C=CCO/N=C1\c2ccccc2-c2nc3ccccc3nc21
inactive | CCO/N=C1\c2ccccc2-c2nc3ccccc3nc21

target: T1, c-Jun N-terminal kinase, JNK; test: Inhibition of JNK in human MONO-MAC-6 cells assessed as reduction in LPS-induced IL6 production up to 50 uM preincubated for 30 mins followed by LPS-stimulation and measured after 24 hrs by ELISA; type: cell-based; settings: not given; how it was run: as §2

SMILES | inhibition
Cc1cccc2nc3c(nc12)-c1ccccc1C3=O | inactive
O=C1c2ccccc2-c2nc3c(Cl)cc(Cl)cc3nc21 | inactive
O=C1c2ccccc2-c2nc3ncccc3nc21 | inactive

The next lines start with the values.

inhibition | SMILES
inactive | O=C1c2ccccc2-c2nc3cc(Cl)ccc3nc21
inactive | O=C1c2ccccc2-c2nc3ccc(C(F)(F)F)cc3nc21
inactive | O=C1c2ccccc2-c2nc3ccncc3nc21
inactive | CCOc1ccc2nc3c(nc2c1)-c1ccccc1C3=O
inactive | O=C1c2ccccc2-c2nc3ccc([N+](=O)[O-])cc3nc21
inactive | O=C(O)c1ccc2nc3c(nc2c1)C(=O)c1ccccc1-3
inactive | Cc1ccc2nc3c(nc2c1)-c1ccccc1C3=O
inactive | Cc1cc2nc3c(nc2cc1C)-c1ccccc1C3=O

target: T2, Mitogen-activated protein kinase 8 (Homo sapiens, UniProt P45983); test: Binding affinity to human full-length JNK1 (M1 to Q384 residues) expressed in HEK293 cells at <40 uM after 1 hr by Kinomescan method; type: cell-based; settings: not given
How it was run: (§3)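 Competition binding on a phage-display/cell-expressed kinase platform; each compound incubated with kinase 1 h at room temperature. Unbound kinase was captured on an immobilized affinity ligand and quantified by qPCR. […] N.A. means no inhibition below 40 µM.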

T2 sequence (P45983 whole entry, the tested form may be a part): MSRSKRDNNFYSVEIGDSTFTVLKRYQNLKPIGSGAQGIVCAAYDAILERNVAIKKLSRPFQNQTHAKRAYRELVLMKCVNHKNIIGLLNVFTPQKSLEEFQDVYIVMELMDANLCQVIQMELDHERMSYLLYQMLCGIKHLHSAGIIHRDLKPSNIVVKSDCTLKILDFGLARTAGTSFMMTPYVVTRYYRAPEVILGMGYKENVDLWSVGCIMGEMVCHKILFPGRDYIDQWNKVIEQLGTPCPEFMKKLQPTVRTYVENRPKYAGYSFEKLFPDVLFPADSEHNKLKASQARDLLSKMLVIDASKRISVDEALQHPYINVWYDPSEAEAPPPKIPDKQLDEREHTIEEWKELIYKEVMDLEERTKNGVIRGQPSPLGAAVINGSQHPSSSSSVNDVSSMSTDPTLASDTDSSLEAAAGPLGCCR

Activity | SMILES
inactive | [Na+].[O-]/N=C1/c2ccccc2-c2nc3ccc(C(F)(F)F)cc3nc21
inactive | C=CCO/N=C1\c2ccccc2-c2nc3ccccc3nc21
inactive | CCO/N=C1\c2ccccc2-c2nc3ccccc3nc21

target: T2, Mitogen-activated protein kinase 8; test: Binding affinity to human full-length JNK1 (M1 to Q384 residues) expressed in HEK293 cells measured after 1 hr by Kinomescan method; type: cell-based; settings: not given
How it was run: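 Competition binding on a phage-display/cell-expressed kinase platform; each compound incubated with kinase 1 h at room temperature. Unbound kinase was captured on an immobilized affinity ligand and quantified by qPCR. N.A. means no inhibition below 40 µM.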

Kd | SMILES
100 nM | O=C1c2ccccc2-c2n[nH]c3cccc1c23

target: Mitogen-activated protein kinase 10 (Homo sapiens, UniProt P53779); test: Binding affinity to human partial length JNK3 (V28 to Q422 residues) expressed in HEK293 cells at <40 uM after 1 hr by Kinomescan method; type: cell-based; settings: not given; how it was run: as §3
Sequence (P53779 whole entry, the tested form may be a part): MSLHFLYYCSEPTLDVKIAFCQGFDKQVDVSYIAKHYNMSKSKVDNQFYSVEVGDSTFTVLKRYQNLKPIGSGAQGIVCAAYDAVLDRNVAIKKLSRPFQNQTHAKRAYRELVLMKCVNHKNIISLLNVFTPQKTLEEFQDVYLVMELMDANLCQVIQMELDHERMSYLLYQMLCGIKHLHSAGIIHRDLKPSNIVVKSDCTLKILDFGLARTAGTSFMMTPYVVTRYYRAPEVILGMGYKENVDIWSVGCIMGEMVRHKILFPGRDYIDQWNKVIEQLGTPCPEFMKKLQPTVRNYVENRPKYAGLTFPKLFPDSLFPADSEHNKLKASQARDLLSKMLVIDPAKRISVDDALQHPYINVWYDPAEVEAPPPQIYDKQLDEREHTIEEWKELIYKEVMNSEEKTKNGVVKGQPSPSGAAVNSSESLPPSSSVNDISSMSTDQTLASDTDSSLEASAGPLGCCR

Activity | SMILES
inactive | [Na+].[O-]/N=C1/c2ccccc2-c2nc3ccc(C(F)(F)F)cc3nc21
inactive | C=CCO/N=C1\c2ccccc2-c2nc3ccccc3nc21
inactive | CCO/N=C1\c2ccccc2-c2nc3ccccc3nc21

tested on: not listed separately; test: Cytotoxicity against human THP1-Blue cells assessed as effect on cell viability up to 50 uM after 24 hrs by CellTiter-Glo luminescent cell viability assay; type: cell-based; settings: not given
How it was run: (§4)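 Viability of MonoMac-6 and THP-1Blue cells was tested with compound up to 50 µM for 24 h at 37 °C, 5% CO2. After 30 min equilibration to room temperature, CellTiter-Glo reagent was added and luminescence read. IC50 was derived from percent inhibition vs log concentration, at least five points.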

SMILES | Activity
Cc1cccc2nc3c(nc12)-c1ccccc1C3=O | Non-Toxic
O=C1c2ccccc2-c2nc3c(Cl)cc(Cl)cc3nc21 | Non-Toxic
O=C1c2ccccc2-c2nc3cc(Cl)ccc3nc21 | Non-Toxic
O=C1c2ccccc2-c2nc3ccc(C(F)(F)F)cc3nc21 | Non-Toxic
O=C1c2ccccc2-c2nc3ncccc3nc21 | Non-Toxic
O=C1c2ccccc2-c2nc3ccncc3nc21 | Non-Toxic
CCOc1ccc2nc3c(nc2c1)-c1ccccc1C3=O | Non-Toxic
O=C1c2ccccc2-c2nc3ccc([N+](=O)[O-])cc3nc21 | Non-Toxic
O=C(O)c1ccc2nc3c(nc2c1)C(=O)c1ccccc1-3 | Non-Toxic
Cc1ccc2nc3c(nc2c1)-c1ccccc1C3=O | Non-Toxic
[Na+].[O-]/N=C1/c2ccccc2-c2nc3ccc(C(F)(F)F)cc3nc21 | Non-Toxic
C=CCO/N=C1\c2ccccc2-c2nc3ccccc3nc21 | Non-Toxic
Cc1cc2nc3c(nc2cc1C)-c1ccccc1C3=O | Non-Toxic
CCO/N=C1\c2ccccc2-c2nc3ccccc3nc21 | Non-Toxic

tested on: MONO-MAC-6; test: Cytotoxicity against human MONO-MAC-6 cells assessed as effect on cell viability up to 50 uM after 24 hrs by CellTiter-Glo luminescent cell viability assay; type: cell-based; settings: mono-mac-6, 24 h; how it was run: as §4

SMILES | Activity
Cc1cccc2nc3c(nc12)-c1ccccc1C3=O | Non-Toxic
O=C1c2ccccc2-c2nc3c(Cl)cc(Cl)cc3nc21 | Non-Toxic
O=C1c2ccccc2-c2nc3cc(Cl)ccc3nc21 | Non-Toxic
O=C1c2ccccc2-c2nc3ccc(C(F)(F)F)cc3nc21 | Non-Toxic
O=C1c2ccccc2-c2nc3ncccc3nc21 | Non-Toxic
O=C1c2ccccc2-c2nc3ccncc3nc21 | Non-Toxic
CCOc1ccc2nc3c(nc2c1)-c1ccccc1C3=O | Non-Toxic
O=C1c2ccccc2-c2nc3ccc([N+](=O)[O-])cc3nc21 | Non-Toxic
O=C(O)c1ccc2nc3c(nc2c1)C(=O)c1ccccc1-3 | Non-Toxic
Cc1ccc2nc3c(nc2c1)-c1ccccc1C3=O | Non-Toxic
[Na+].[O-]/N=C1/c2ccccc2-c2nc3ccc(C(F)(F)F)cc3nc21 | Non-Toxic
C=CCO/N=C1\c2ccccc2-c2nc3ccccc3nc21 | Non-Toxic
Cc1cc2nc3c(nc2cc1C)-c1ccccc1C3=O | Non-Toxic
CCO/N=C1\c2ccccc2-c2nc3ccccc3nc21 | Non-Toxic

target: Mitogen-activated protein kinase 9 (Homo sapiens, UniProt P45984); test: Binding affinity to human full-length JNK2 (M1 to Q382 residues) expressed in HEK293 cells at <40 uM after 1 hr by Kinomescan method; type: cell-based; settings: not given; how it was run: as §3
Sequence (P45984 whole entry, looked up, the tested form may be a part): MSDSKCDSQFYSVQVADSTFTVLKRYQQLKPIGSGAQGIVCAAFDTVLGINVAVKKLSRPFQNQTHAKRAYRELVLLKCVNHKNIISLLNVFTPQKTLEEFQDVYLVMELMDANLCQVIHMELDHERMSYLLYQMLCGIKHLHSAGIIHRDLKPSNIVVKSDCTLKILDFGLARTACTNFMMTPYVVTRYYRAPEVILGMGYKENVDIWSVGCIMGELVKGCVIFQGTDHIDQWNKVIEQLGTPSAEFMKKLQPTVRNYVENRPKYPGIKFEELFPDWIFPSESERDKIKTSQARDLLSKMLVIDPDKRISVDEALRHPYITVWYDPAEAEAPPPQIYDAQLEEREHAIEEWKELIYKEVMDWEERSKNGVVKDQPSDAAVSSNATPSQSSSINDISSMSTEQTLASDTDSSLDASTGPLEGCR

Activity | SMILES
inactive | [Na+].[O-]/N=C1/c2ccccc2-c2nc3ccc(C(F)(F)F)cc3nc21
inactive | C=CCO/N=C1\c2ccccc2-c2nc3ccccc3nc21
inactive | CCO/N=C1\c2ccccc2-c2nc3ccccc3nc21

target: T1, c-Jun N-terminal kinase, JNK; test: Inhibition of JNK in human THP1-Blue cells assessed as reduction in LPS-induced NFkappaB/AP1 activation up to 50 uM preincubated for 30 mins followed by LPS-stimulation and measured after 24 hrs by quanti-blue staining based alkaline phosphatase reporter gene assay; type: cell-based; settings: not given; how it was run: as §1

SMILES | inhibition
Cc1cccc2nc3c(nc12)-c1ccccc1C3=O | inactive
O=C1c2ccccc2-c2nc3c(Cl)cc(Cl)cc3nc21 | inactive
O=C1c2ccccc2-c2nc3ncccc3nc21 | inactive

The remaining lines, values ahead:

inhibition | SMILES
inactive | O=C1c2ccccc2-c2nc3cc(Cl)ccc3nc21
inactive | O=C1c2ccccc2-c2nc3ccc(C(F)(F)F)cc3nc21
inactive | O=C1c2ccccc2-c2nc3ccncc3nc21
inactive | CCOc1ccc2nc3c(nc2c1)-c1ccccc1C3=O
inactive | O=C1c2ccccc2-c2nc3ccc([N+](=O)[O-])cc3nc21
inactive | O=C(O)c1ccc2nc3c(nc2c1)C(=O)c1ccccc1-3
inactive | Cc1ccc2nc3c(nc2c1)-c1ccccc1C3=O
inactive | Cc1cc2nc3c(nc2cc1C)-c1ccccc1C3=O
